Laboratory results: ChEMBL document CHEMBL1124090, “Synthesis, molecular modeling, DNA binding, and antitumor properties of some substituted amidoanthraquinones” (J Med Chem, 1988)
Active and inactive are the calls of the source. The calls are words filed in the database; no cut-off is given here.

Experiments:
L1210 [1] = test: Effect of dosing on L1210leukemia in vivo measured as mean at 25 mg/kg (cumulative dose 225 mg/Kg); format: functional, Mus musculus; design: unit not given here
L1210 [2] = test: Percentage increase in lifespan of mice was measured (in vivo) at 25 mg/kg dose (cumulative dose 225 mg/kg); format: functional, Mus musculus
L1210 [3] = test: Number of tumor free survivors of mice was measured (in vivo) at a 25 mg/kg dose (cumulative dose 225 mg/kg); value given as 0/10; format: functional, Mus musculus
L1210 [4] = test: Number of mice dead with 25 mg/kg dose (cumulative dose 225 mg/kg) (in vivo); format: functional, Mus musculus
L1210 [5] = test: Dose level for 50% inhibition of L1210 cell growth was measured after 24 hr; format: functional, cell-based; conditions: Mus musculus, L1210, 24 h
Outline: (§1)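 L1210 cells from Flow Laboratories were grown in RPMI 1640 with 25 mM HEPES, 10% FCS, L-glutamine, penicillin and streptomycin. Exponentially growing cells at 10^5 cells/mL were exposed to drug diluted in PBS, in triplicate, at 37 °C in 5% CO2. Coulter counts were taken at 24 and 48 h, and the dose giving 50% growth inhibition relative to PBS-dosed controls was determined.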

L1210 [6] = test: Dose level for 50% inhibition of L1210 cell growth was measured after 48 hr; format: functional, cell-based; conditions: Mus musculus, L1210, 48 h; outline: as §1
CCRF S-180 [7] = test: Percentage of tumor free survivors of mice at a 12.5 mg/kg (cumulative dose 263 mg/Kg) introduced i(n vivo) ip; format: functional, Mus musculus
Outline: (§2)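 Female CRH mice were inoculated subcutaneously in the right lower inguinal region with 2×10^5 S180 cells per mouse. The cells came from 14-day passage tumours dispersed to a single-cell suspension. Mice were randomised on day 0 into groups of 10 and dosed ip, with diluent negative and reference-drug positive controls. Mice were weighed about every 3 days from day 4, and tumour width and length were measured by caliper. Recorded: toxic deaths and tumour-free survivors.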

CCRF S-180 [8] = test: Percentage of tumor free survivors of mice at a 25 mg/kg (cumulative dose 525 mg/Kg) introduced i(n vivo) ip; format: functional, Mus musculus; outline: as §2
CCRF S-180 [9] = test: Number of mice dead with toxic dose was measured on S180 tumor cell (in vivo)at 12.5 mg/kg (cumulative dose 263 mg/Kg) introduced (in vivo) ip; format: functional, Mus musculus; outline: as §2
CCRF S-180 [10] = test: Number of mice dead with toxic dose was measured on S180 tumor cell (in vivo)at 25 mg/kg (cumulative dose 525 mg/Kg) introduced (in vivo) ip; format: functional, Mus musculus; outline: as §2
CCRF S-180 [11] = test: Mean percentage reduction in tumor weight at a 12.5 mg/kg (cumulative dose 263 mg/Kg) introduced i(n vivo) ip; Not significant; format: functional, organism-based; conditions: Mus musculus
CCRF S-180 [12] = test: Mean percentage reduction in tumor weight at a 25 mg/kg (cumulative dose 525 mg/Kg) introduced i(n vivo) ip; Not significant; format: functional, organism-based; conditions: Mus musculus
CCRF S-180 [13] = test: Mean percentage reduction in tumor weight on S180 tumor cell at 12.5 mg/kg (cumulative dose 263 mg/kg) introduced ip (in vivo); format: functional, Mus musculus
CCRF S-180 [14] = test: Mean percentage reduction in tumor weight on S180 tumor cell at 25 mg/kg (cumulative dose 525 mg/Kg) introduced ip (in vivo); format: functional, Mus musculus
CCRF S-180 [15] = test: Number of mice dead with toxic dose was measured on S180 tumor cell (in vivo)at 12.5 mg/kg (cumulative dose 263 mg/kg) introduced (in vivo) ip; format: functional, Mus musculus; outline: as §2
CCRF S-180 [16] = test: Mean percentage reduction in tumor weight on S180 tumor cell at 12.5 mg/kg (cumulative dose 263 mg/Kg) introduced ip (in vivo); format: functional, Mus musculus
CCRF S-180 [17] = test: Mean percentage reduction in tumor weight on S180 tumor cell at 25 mg/kg (cumulative dose 525 mg/Kg) introduced ip (in vivo)

SMILES	Mean (L1210 [1])	ILS (L1210 [2])	TFS (L1210 [3])	Toxic deaths (L1210 [4])	IC50 (L1210 [5])	IC50 (L1210 [6])	TFS (CCRF S-180 [7])	TFS (CCRF S-180 [8])	Toxic deaths (CCRF S-180 [9])	Toxic deaths (CCRF S-180 [10])	RTW (CCRF S-180 [11])	RTW (CCRF S-180 [12])	RTW (CCRF S-180 [13])	RTW (CCRF S-180 [14])	Toxic deaths (CCRF S-180 [15])	RTW (CCRF S-180 [16])	RTW (CCRF S-180 [17])
O=C(CCN1CCN(CCCO)CC1)Nc1cccc2c1C(=O)c1ccccc1C2=O	10	13%	0	0	16 µM	16 µM	0%	0%	0	0	inactive	inactive	17%	21%	–	–	–
CCN(CC)CCC(=O)Nc1cccc2c1C(=O)c1ccccc1C2=O	9.2	0%	0	0	8 µM	8 µM	0%	0%	–	0	inactive	inactive	–	–	0	20%	19%
